Rows were chosen to be rich in hits. Some 3.7% of all compounds tested hit in one or more screens of this group.
DENV2 CPE = inhibitors of DENV2 cytopathic effect, primary screen, cell-based, plate reader, single concentration; DENV2-infected cells, cytopathic effect rescue; CPE inhibition, % at 9.99 µM; 1.7% of 350,000 active; AID 651640, 2012; in the data active means CPE inhibition above about 20%, passing the limit was not always enough; inconclusive means no clear call, values can overlap the other calls; tested in BHK-21 cells
E-sel inducer = E-selectin induction in HUVECs, primary screen, imaging, HUVEC, immunofluorescence imaging, single point; AID 686992, 2013; normalized: neutral wells 0, TNF-alpha wells 100; P16581; 0.37% of 260,000 active; activation, % at 7.58 µM;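 active means mean E-selectin-positive cell signal at least 10% of the positive control, reached in at least 60% of replicates, without over 20% cell loss; inconclusive means no rule given, readout overlaps actives, possibly toxicity-flagged; inactive means the rest, including those meeting only one limit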
Target sequence (P16581 whole entry, looked up): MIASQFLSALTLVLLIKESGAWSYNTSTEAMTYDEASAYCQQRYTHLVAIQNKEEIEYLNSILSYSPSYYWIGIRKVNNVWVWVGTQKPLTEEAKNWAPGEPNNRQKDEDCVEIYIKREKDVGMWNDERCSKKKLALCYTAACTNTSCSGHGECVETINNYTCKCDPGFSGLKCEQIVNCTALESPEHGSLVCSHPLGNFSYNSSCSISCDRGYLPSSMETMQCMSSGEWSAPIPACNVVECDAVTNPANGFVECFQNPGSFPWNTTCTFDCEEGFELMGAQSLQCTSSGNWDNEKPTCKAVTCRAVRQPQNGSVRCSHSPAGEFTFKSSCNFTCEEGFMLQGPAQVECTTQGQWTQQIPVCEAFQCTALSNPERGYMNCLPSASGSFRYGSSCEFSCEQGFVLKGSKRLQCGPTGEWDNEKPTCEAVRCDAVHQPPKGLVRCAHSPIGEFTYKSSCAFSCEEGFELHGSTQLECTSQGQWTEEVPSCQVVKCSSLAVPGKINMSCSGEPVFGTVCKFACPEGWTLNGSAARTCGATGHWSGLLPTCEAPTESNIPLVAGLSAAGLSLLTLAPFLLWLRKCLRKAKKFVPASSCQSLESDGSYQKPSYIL
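Material: HUVEC primary endothelial cells; Amount: 3,000 cells per well; Dosing: single concentration; Medium: EGM-2 growth medium on 0.1% gelatin-coated wells; Read-out basis: percent E-selectin-positive cells; Signal: immunofluorescence imaging; Control set: TNF-alpha, DMSO.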
F508del corr = F508del CFTR correction, initial screen, CFBE line, single point; CFBE cells, YFP halide quenching; stimulated with forskolin plus potentiator P3; % fluorescence drop versus neutral controls; 0.36% of 350,000 active; activity (quench increase), % at 7.58 µM; AID 720511, 2013;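 active means mean added fluorescence quench of at least 8% versus neutral control, with both replicates also reaching 8%; inconclusive means only one of the mean or replicate conditions met; inactive means mean below 8% and not both replicates reaching 8%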;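 further: cells transiently co-express mutant CFTR-F508del with the halide-sensitive YFP; corrector assay measuring rescue of mutant channel to the surface after 24 h compound exposure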
ERAP1 HTS inh = human ERAP1 aminopeptidase inhibitors, primary screen, biochemical, single point, plate reader; Endoplasmic reticulum aminopeptidase 1 (Homo sapiens), Q9NZ08; AID 652197, 2013; 0.15% of 340,000 active; recombinant ERAP1, Leu-AMC fluorescence, 60 min; inhibition, % at 10.7 µM;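 active means mean replicate inhibition of at least 30%, or all replicates individually reaching that 30% level; inactive means mean below 30% and not every replicate reaching it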
FGF22 binding = binders of human FGF22 protein, primary screen, FGF22 synaptogenesis inhibitor project, biophysical, thermal shift, single point; Fibroblast growth factor 22 (Homo sapiens), Q9HCT0; recombinant FGF22 thermal shift, SYPRO orange fluorescence; percent of sucrose octasulfate shift, DMSO zero; activity (Tm shift, normalised), % at 9.99 µM; 1.5% of 340,000 active; AID 651658, 2012;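 active means mean Tm shift, scaled 0 neutral to 100 positive control, at about 1.3% or above, every replicate too, limit read from the data; inconclusive means no clear call, values can overlap the other calls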
Of the large screens only hits and unclear results are named; the others gave an inactive call; ! = repeats disagree.

COc1ccccc1NS(=O)(=O)c1cc(C(=O)N2CCCC2)ccc1C	none
O=C(/C=C/c1ccco1)NC(=S)Nc1nc(-c2ccc3ccccc3c2)cs1	F508del corr 12.1 (no result: DENV2 CPE, E-sel inducer)
CCNC(=O)N(CC)C[C@H]1N[C@@](C)(C(=O)OC)[C@H]2C(=O)N(C)C(=O)[C@@H]12	DENV2 CPE 46
CCNC(=O)C1(C)CCN(C(=O)c2cc(F)ccc2C)C1 (stereo unspecified)	F508del corr 16 (no result: E-sel inducer)
CCC(=O)N1CC2(C1)CN(C(=O)CN1CCOCC1)[C@H](CO)c1[nH]c3cc(OC)ccc3c12	DENV2 CPE 29.9 (no result: ERAP1 HTS inh)
CCN(C[C@H]1N[C@@](C)(C(=O)OC)[C@H]2C(=O)N(C)C(=O)[C@@H]12)S(=O)(=O)c1ccc(-c2ccccc2)cc1	DENV2 CPE 20 (no result: E-sel inducer)
CC(C)NC(=O)Nc1cccc2c1O[C@@H](CN(C)Cc1ccc3c(c1)OCO3)[C@@H](C)CN([C@@H](C)CO)C2=O	none
C[C@@H]1CN([C@H](C)CO)C(=O)c2cc(NS(=O)(=O)c3cn(C)cn3)ccc2O[C@H]1CN(C)C(=O)Nc1ccc(F)cc1	none (no result: DENV2 CPE, ERAP1 HTS inh, FGF22 binding)
C[C@@H]1CCCCO[C@H](CN(C)S(=O)(=O)c2ccccc2)[C@@H](C)CN([C@H](C)CO)C(=O)c2cc(NC(=O)Nc3ccc4c(c3)OCO4)ccc2O1	DENV2 CPE 91.3
C[C@@H]1CN([C@@H](C)CO)C(=O)c2cc(-c3ccccc3)cnc2O[C@@H]1CN(C)Cc1ccccc1	none
C[C@@H]1CN([C@@H](C)CO)C(=O)Cc2cc(NC(=O)CCC(F)(F)F)ccc2O[C@H]1CN(C)C(=O)Nc1ccc2c(c1)OCO2	none
COCCNc1nc(Nc2ccc(C)cc2C)c2sccc2n1	DENV2 CPE inconclusive, F508del corr 10
O=[N+]([O-])c1ccc(Cl)c(/C=N/Nc2nc(N3CCOCC3)nc(N3CCOCC3)n2)c1	none (no result: DENV2 CPE, F508del corr, ERAP1 HTS inh, FGF22 binding)
Cc1cc(C(=O)Nc2cccc3c2O[C@@H](CN(C)C(=O)Nc2c(C)noc2C)[C@H](C)CN([C@H](C)CO)C3=O)n(C)n1	none
C[C@@H]1CN([C@H](C)CO)C(=O)Cc2cc(NC(=O)Cc3ccccc3)ccc2O[C@@H]1CN(C)S(=O)(=O)c1cn(C)cn1	none (no result: ERAP1 HTS inh)
NC(=O)CC[C@H](NC(=O)c1ccc(F)cc1)C(=O)N1CCN(Cc2ccc3c(c2)OCO3)CC1	FGF22 binding 43
C[C@@H]1CCCCO[C@H](CN(C)C(=O)Nc2ccc(F)cc2)[C@@H](C)CN([C@H](C)CO)C(=O)c2cc(NC(=O)Nc3ccc(C(F)(F)F)cc3)ccc2O1	none
Cc1occc1C(=O)N/N=C/C1=C(N2CCOCC2)C(=C/c2ccc(Cl)cc2Cl)/CC1	FGF22 binding 43
O=c1c(-c2ccc(O)cc2)coc2cc(O)cc(O)c12	none (no result: E-sel inducer)
CC(C)Cc1cc(CN2CCCC(CO)(Cc3cccc(Cl)c3)C2)[nH]n1 (stereo unspecified)	none (no result: E-sel inducer)
CCOC(=O)N1CCN(C(=O)C2CCCN(S(=O)(=O)c3ccc(F)cc3)C2)CC1 (stereo unspecified)	none (no result: E-sel inducer)
COc1ccc2sc(-c3ccccc3OC)c(-c3ccc(O)cc3)c2c1	DENV2 CPE inconclusive, E-sel inducer 42
CC(C)NC(=O)Nc1cccc2c1O[C@@H](CN(C)S(=O)(=O)c1cccs1)[C@H](C)CN([C@H](C)CO)C2=O	none (no result: DENV2 CPE, ERAP1 HTS inh, FGF22 binding)
O=C(O)Cn1nc(-c2ccccc2)cc1-c1ccccc1	DENV2 CPE 80.1 (no result: E-sel inducer)
COc1ccc(S(=O)(=O)N(C)C[C@H]2Oc3ccc(NC(=O)Nc4cccc5ccccc45)cc3C(=O)N([C@@H](C)CO)C[C@H]2C)cc1	none (no result: DENV2 CPE, ERAP1 HTS inh, FGF22 binding)
CC(C)NC(=O)Nc1ccc2c(c1)C(=O)N([C@H](C)CO)C[C@@H](C)[C@H](CN(C)C(=O)NC(C)C)O2	none (no result: DENV2 CPE)
Cc1noc(C)c1NC(=O)Nc1ccc2c(c1)CC(=O)N([C@@H](C)CO)C[C@H](C)[C@H](CN(C)S(=O)(=O)c1cn(C)cn1)O2	none (no result: ERAP1 HTS inh)
COc1ccc2sc(-c3ccc(N(C)C)cc3)c(C#CCCO)c2c1	DENV2 CPE 26
CCOc1ccc(OCC(=O)N(C)c2c(N)n(Cc3ccccc3)c(=O)[nH]c2=O)cc1	DENV2 CPE 25
COc1ccc(-n2nnnc2CNC(=O)C(=O)c2c[nH]c3ccccc23)cc1	none (no result: E-sel inducer)
O=C(C[C@H]1C[C@H]2c3cc(NC(=O)C4CCC4)ccc3O[C@H]2[C@@H](CO)O1)NCc1ccc(-c2ccccc2)cc1	none
CNc1nc(-c2ccc(OC)cc2)c(-c2ccc(OC)cc2)s1	none (no result: ERAP1 HTS inh)
O=C(CC1CC1)N1CC2(C1)[C@H](c1ccccc1)[C@@H](CO)N2Cc1ccccc1	none
CC(C)c1cn(CC[C@H]2CC[C@H](NC(=O)C3CC3)[C@H](CO)O2)nn1	DENV2 CPE 62
CC1=CCC[C@@H]2[C@@](C)(CC/C(C)=C/C(=O)O)[C@H](C)CC[C@@]12C	DENV2 CPE 25 (no result: E-sel inducer)
CCn1c(SCC(=O)NCCc2ccccc2)nnc1C(C)C	none
C[C@@H]1CN([C@@H](C)CO)C(=O)c2cccc(NC(=O)Nc3ccccc3)c2O[C@H]1CN(C)C(=O)Nc1ccc(F)cc1	none
COc1ccc(C2CC(c3cccc(F)c3)=NN2c2ccc(S(N)(=O)=O)cc2)cc1 (stereo unspecified)	none
COc1cccc(C2NC(=S)NC(C)=C2C(=O)c2ccccc2)c1OC (stereo unspecified)	FGF22 binding 43.2 (no result: E-sel inducer)
C[C@H](CO)N1C[C@H](C)[C@H](CN(C)C(=O)C2CCCCC2)Oc2cc(-c3ccc(F)cc3)ccc2S1(=O)=O	none
C[C@H](CO)N1C[C@H](C)[C@H](CN(C)C(=O)Nc2ccc(F)cc2)OCCCC[C@H](C)Oc2ccc(NC(=O)Nc3ccc(C(F)(F)F)cc3)cc2C1=O	FGF22 binding 1.3
COc1ccc2c3c([nH]c2c1)[C@H](CO)N(C(=O)CN1CCOCC1)CC31CN(Cc2ccccc2)C1	DENV2 CPE 52.0
COc1ccc(NC(=O)N(C)C[C@H]2OCCCC[C@H](C)Oc3ccc(NC(=O)CCC(F)(F)F)cc3C(=O)N([C@@H](C)CO)C[C@@H]2C)cc1	none
O=S(=O)(c1ccc(F)cc1)N1CCCCN2[C@@H](CO)[C@H](c3ccc(-c4ccccc4F)cc3)[C@@H]2C1	none (no result: E-sel inducer)
COc1cc(/C=C/C(=O)OCC(=O)NCCCc2ccccc2)cc(OC)c1OC	none
CN1CCN(C(=O)C[C@@H]2CC[C@@H]3[C@H](COc4ccc(NC(=O)c5cscn5)cc4C(=O)N3C)O2)CC1	none
C=C[C@@H](OC)[C@H](OC(=O)Nc1ccc(SC)cc1)c1ccc(OCCO)cc1	DENV2 CPE 21 (no result: E-sel inducer)
O=c1[nH]c(=O)c2cc([N+](=O)[O-])cc([N+](=O)[O-])c2[nH]1	FGF22 binding 43 (no result: E-sel inducer)
